High-throughput results (PubChem BioAssay)
KCNK3 inh: human KCNK3 channel inhibition, primary screen | B-score at 10 µM | O14649 | CHO-KCNK3 thallium flux, FluxOR fluorescence; active compounds read low | 340,000 tested, 0.84% active;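 active means B-score under library mean minus 4 SD, starting fluorescence ratio at most library mean plus 5 SD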;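 further: more negative B-score means stronger inhibition of thallium flux through KCNK3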
KCNQ1 inh: blocks the human KCNQ1 potassium channel | P51787 | CHO-K1 KCNQ1, FluxOR thallium flux fluorescence; active compounds read high | B-score at 10 µM | 310,000 tested, 1.3% active;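 active means compounds whose thallium flux B-score, printed positive for inhibition, exceeds three library SD while starting fluorescence stays within three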;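 further: channel opened by potassium depolarization with thallium stimulus after 20 min compound exposure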
Target sequence (P51787 whole entry, looked up): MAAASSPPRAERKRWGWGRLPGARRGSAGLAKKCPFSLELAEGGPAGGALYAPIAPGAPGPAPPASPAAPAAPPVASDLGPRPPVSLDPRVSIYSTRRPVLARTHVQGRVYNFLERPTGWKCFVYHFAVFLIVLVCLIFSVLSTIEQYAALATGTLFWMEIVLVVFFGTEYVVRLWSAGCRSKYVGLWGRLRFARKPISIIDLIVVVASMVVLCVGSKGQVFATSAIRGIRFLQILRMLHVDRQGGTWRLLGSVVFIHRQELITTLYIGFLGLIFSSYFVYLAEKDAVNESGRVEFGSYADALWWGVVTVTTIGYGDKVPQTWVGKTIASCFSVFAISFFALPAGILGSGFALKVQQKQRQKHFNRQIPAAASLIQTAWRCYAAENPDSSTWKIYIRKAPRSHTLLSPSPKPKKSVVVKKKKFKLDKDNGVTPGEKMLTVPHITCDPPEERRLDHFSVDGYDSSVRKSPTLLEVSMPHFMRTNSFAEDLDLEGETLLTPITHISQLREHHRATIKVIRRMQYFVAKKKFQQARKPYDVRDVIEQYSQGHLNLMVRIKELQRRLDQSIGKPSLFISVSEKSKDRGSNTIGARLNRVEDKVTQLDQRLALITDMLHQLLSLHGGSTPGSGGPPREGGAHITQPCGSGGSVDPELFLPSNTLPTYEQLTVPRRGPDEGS
KCNK9 block: blocks the human KCNK9 two-pore domain potassium channel; Q9NPC2; HEK293 KCNK9, FluxOR thallium flux fluorescence; active compounds read low; B-score at 10 µM; 310,000 tested, 1.2% active;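 active means ratio B-score over 3 SD below the library mean, with starting fluorescence within 5 SD of its mean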;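 further: negative B-score means less thallium flux so channel inhibition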
hERG rescue: shields human hERG channel from block by proarrhythmic agents; CHO-hERG, FluxOR thallium flux, dofetilide IC70 present; activation (rescue from dofetilide block), less the hit threshold, % at 10 µM; 310,000 tested, 0.51% active; AID 1511;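 active means activation above the mean of controls blocked by dofetilide plus 5 SD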;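 further: thallium influx through hERG after potassium depolarization seen as dye fluorescence rise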
KCNQ1 pot: human KCNQ1 channel potentiation or activation; B-score at 10 µM; 310,000 tested, 0.35% active; AID 2648; P51787; CHO-K1 KCNQ1, thallium flux FluxOR fluorescence; active compounds read high;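 active means fluorescence ratio B-score, a plate-corrected score, at least three library SD, with initial intensity B-score within 5 SD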
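Material: CHO-K1 cells stably expressing KCNQ1. Medium: assay buffer for compound exposure, DMSO matched across wells. Reagent: K+/Tl+ depolarizing stimulus. Compound dosing: single-concentration screen. Times: 37 °C overnight plating, 90-min dark dye load, 20-min compound pretreatment. Technique: FluxOR Tl+ flux fluorescence.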
Kir21 block: Kir2.1 (mouse) channel inhibition; HEK293-Kir2.1, FluxOR thallium flux fluorescence; active compounds read low; B-score at 10 µM; 310,000 tested, 0.85% active;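 active means fluorescence ratio B-score at or below minus 3 SD of library scores, with starting-brightness B-score within 2 SD, cut at about -4.2 in these data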;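 further: channel flux triggered by added potassium and thallium sulfate stimulus; B-score of peak minus minimum fluorescence over baseline after thallium stimulus; more negative B-score means stronger Kir2.1 block with less thallium influx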
KCNK9 inh conf: human KCNK9 inhibitor confirmation | HEK293 KCNK9 cells, FluxOR thallium flux fluorescence | AID 492992 | inhibition, % at 10 µM | shares compounds with KCNK9 block | 4,900 tested, 43% active;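 active means thallium signal inhibited by more than 5 SD of the compound-free buffer control wells, on both duplicate plates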
Kir2-1 spec: mouse Kir2.1 off-target activity of KCNK9 modulators | shares compounds with KCNK9 block | Kir2.1 cells, FluxOR thallium flux fluorescence | AID 492993 | inhibition, % at 10 µM | 4,900 tested, 4% active;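 active means thallium signal drop more than 5 SD beyond the mean of the no-compound control wells, seen in both duplicate plates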;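 further: signal is fluorescence rise after thallium addition divided by baseline fluorescence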
KCNK9 uninduced: second counter-screen for KCNK9 modulators: effect in non-induced cells. shares compounds with KCNK9 block. non-induced KCNK9-HEK293, FluxOR thallium flux. inhibition, % at 10 µM. 4,900 tested, 40% active;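 active means thallium signal drop beyond 5 SD of the untreated control mean, on both duplicate plates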
Each line names hits and unclear results; the compound was inactive in the other large screens (follow-up assays come after a bar, where shown). In the library only some 3.8% were active in any assay of this set; here they are far more common.

Cc1cccc(NC(=O)CCSc2nnc(Cc3ccccc3)o2)c1	none | KCNK9 inh conf inactive | Kir2-1 spec inactive | KCNK9 uninduced inactive
Cc1ccc(OCc2nc(-c3ccccc3)no2)c(C)c1	none | KCNK9 inh conf inactive | Kir2-1 spec inactive | KCNK9 uninduced 39.5%
Cc1nn(Cc2ccc(C(=O)N/N=C/c3ccncc3)o2)c(C)c1Cl	none
O=C(NCC(c1ccco1)N1CCc2ccccc2C1)c1ccc(Br)cc1 (centres undefined)	none | KCNK9 inh conf inactive | Kir2-1 spec inactive | KCNK9 uninduced 35%
O=C(COC(=O)c1c2c(nc3ccccc13)CCN(Cc1ccccc1)C2)Nc1c(F)cccc1F	KCNK9 block -8.3 | KCNK9 inh conf inactive | Kir2-1 spec inactive | KCNK9 uninduced inactive
COC(=O)CC(c1ccc(OC)c(OC)c1)c1ccc(OC)c(OC)c1	none
O=C(COC(=O)c1ccccc1C(=O)c1ccccc1)Nc1ccc(SC(F)F)cc1	KCNK9 block -12 | KCNK9 inh conf inactive | Kir2-1 spec inactive | KCNK9 uninduced 32%
CN(Cc1cccc2cnccc12)C(=O)c1cc(COc2ccc(F)cc2F)on1	none
COc1ccc(-c2csc(NC(=O)CSCc3c(C)noc3C)n2)c(OC)c1	none
Cn1c2ccccc2c(=O)c2cc(C#Cc3ccc(N)cc3)ccc21	KCNK9 block -8.5 | KCNK9 inh conf 38% | Kir2-1 spec inactive | KCNK9 uninduced 26%
O=C(Nc1cc(Sc2ccccn2)cc([N+](=O)[O-])c1)c1cccc(Cl)c1	KCNQ1 inh 7, KCNK9 block -10 | KCNK9 inh conf 41% | Kir2-1 spec inactive | KCNK9 uninduced 40%
CN(C)C(CNc1ncnc2sc3c(c12)CCCCC3)c1ccco1 (centres undefined)	none | KCNK9 inh conf inactive | Kir2-1 spec inactive | KCNK9 uninduced inactive
COc1ccc(/C=C2\CCC/C(=C\c3ccc(OC)c(OC)c3OC)C2=O)c(OC)c1OC	none | KCNK9 inh conf inactive | Kir2-1 spec inactive | KCNK9 uninduced inactive
CCCn1c(/C=N/Nc2nc3ccccc3[nH]2)nc2ccccc21	none (no result: KCNQ1 inh, KCNK9 block, hERG rescue, KCNQ1 pot, Kir21 block)
CC(C)N(C(=O)c1nn(C)c2c1CSc1ccccc1-2)C1CCCCC1	KCNQ1 inh 8, KCNK9 block -10 | KCNK9 inh conf 34% | Kir2-1 spec inactive | KCNK9 uninduced inactive
CC(C(=O)NCCc1ccc(Cl)cc1)n1c(=O)c2cccn2c2cccnc21 (centres undefined)	none
CN(CCO)c1nc(N)c(C#N)c(CC#N)c1C#N	none
CC(=O)c1cccc(NC(=S)NNC(=O)c2ccc(C)c([N+](=O)[O-])c2)c1	none
Cc1cccc(Nc2nc(N)nc(-c3oc4ccccc4c3C)n2)c1	KCNK9 block -8.9 | KCNK9 inh conf 35% | Kir2-1 spec inactive | KCNK9 uninduced inactive
Cc1ccc(C(=O)OCC(=O)NCc2cccs2)c(C)c1	none
CCCCCCCCCCOC(=O)Cn1c(COc2ccccc2OC)[n+](C)c2ccccc21	KCNK9 block -15.2, Kir21 block -17.4 | KCNK9 inh conf 78.5% | Kir2-1 spec 84.5% | KCNK9 uninduced 41.5%
Cc1cc(F)ccc1S(=O)(=O)N(CC(=O)N1CCOCC1)CC(=O)N1CCOCC1	none (no result: KCNQ1 inh, KCNK9 block, hERG rescue, KCNQ1 pot, Kir21 block)
C/C(=N\Nc1nc(-c2ccccc2O)nc2ccccc12)c1ccccc1	none
COC(=O)COc1cc(OCC(=O)OC)c2c(C)c(Cl)c(=O)oc2c1	none
Cc1ccc(CSc2sc(C(=O)c3ccccc3)c(N)c2C#N)cc1	KCNK9 block -9 | KCNK9 inh conf 36% | Kir2-1 spec inactive | KCNK9 uninduced 42%
Cc1ccc(S(=O)(=O)N(CC(=O)N2CCc3ccccc3C2)c2ccc(Cl)c(Cl)c2)cc1	none
COc1ccc(C)cc1-n1nnnc1SCC(=O)NC1CCCC1	none (no result: KCNQ1 inh, KCNK9 block, hERG rescue, KCNQ1 pot, Kir21 block)
CO/N=C/c1cccn1-c1nccc(N(C)C)c1C#N	none
CC(C)CCNC(=O)c1c(CSc2ccc(Cl)cc2)noc1C(=O)NCc1ccccc1	none | KCNK9 inh conf inactive | Kir2-1 spec inactive | KCNK9 uninduced inactive
CN(C)/C=C(/C#N)C(=O)c1cccc(Oc2ccc(C(C)(C)C)cc2)c1	none | KCNK9 inh conf inactive | Kir2-1 spec inactive | KCNK9 uninduced 42.0%
CCOC(=O)C1(CCOc2ccccc2)CCN(Cc2ccc(O)cc2)CC1	none
CC(OC(=O)CNC(=O)COc1ccccc1)C(=O)N(C)Cc1ccccc1 (centres undefined)	none
CC/C(=N/Nc1ccccc1Cl)c1cnnc(-c2ccccc2)n1	KCNK9 block -13 | KCNK9 inh conf inactive | Kir2-1 spec inactive | KCNK9 uninduced 38%
Cc1cccc(OC(C)C(=O)Nc2nccs2)c1 (centres undefined)	none
O=C(COC(=O)C1CCC1)NCc1ccc(Cl)cc1Cl	none
CCc1c(C)nc2cc(-c3cccc(Br)c3)[nH]n2c1=O	none
O=C(N/N=C/c1ccc(O)cc1O)c1ccc(CN2C(=O)c3cccc4cccc2c34)cc1	KCNK3 inh -12, KCNK9 block -12 | KCNK9 inh conf 37% | Kir2-1 spec inactive | KCNK9 uninduced 33%
O=C(OC1CCS(=O)(=O)c2sccc21)c1ccccc1 (centres undefined)	none
CCOC(=O)C1(C)NC(c2cccs2)C2C(=O)N(c3ccc(C)cc3)C(=O)C21 (centres undefined)	none
CSc1ccccc1OCc1cc(C(=O)N2CCc3sccc3C2)no1	none | KCNK9 inh conf inactive | Kir2-1 spec inactive | KCNK9 uninduced inactive
c1ccc(-c2csc3ncnc(N4CCOCC4)c23)cc1	none
Cc1cc2c(=O)n(CC(=O)N3CCN(c4ccccc4)CC3)cnc2s1	none (no result: KCNQ1 inh, KCNK9 block, hERG rescue, KCNQ1 pot, Kir21 block)
CCC(C)c1ccc(NC(=O)NCCN2CCCCC2)cc1 (centres undefined)	none
CC1CCCC(C)N1C(=O)COC(=O)c1cc(Br)ccc1Cl (centres undefined)	none | KCNK9 inh conf inactive | Kir2-1 spec inactive | KCNK9 uninduced inactive
CCCOc1ccc(C(=O)C(CN2CCOCC2)c2ccccc2)cc1 (centres undefined)	none | KCNK9 inh conf inactive | Kir2-1 spec inactive | KCNK9 uninduced inactive
CC(C)c1ccc(NC(=O)C(c2ccc3c(c2)OCO3)N2CCC3(CC2)OCCO3)cc1 (centres undefined)	none
